The text below walks through data of ChEMBL document CHEMBL2417455, “Design, synthesis and biological evaluation of new aryl thiosemicarbazone as antichagasic candidates” (Eur J Med Chem, 2013).

Data set [1] has as its target Cruzipain (Trypanosoma cruzi) (UniProt P25779). Put plainly: Inhibition of Trypanosoma cruzi cruzain expressed in Escherichia coli DH5-alpha using Bz-Phe-Arg-AMC as substrate at 10 uM preincubated for 5 mins followed by substrate addition measured for 5 mins by spectrofluorimetric analysis relative to control. The essentials: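 Recombinant cruzain at 0.23 nM in pH 6.5 buffer (50 mM Na2PO4, 2.5 mM EDTA), preincubated 5 min with or without inhibitor at a single 10 µM concentration. Bz-Phe-Arg-AMC was then added (stock 170 µM). Fluorescence was read at ex 380/em 460 nm, 37 °C, under magnetic stirring, for 5 min. Triplicate measurements.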

Data set [2] deals with Trypanosoma cruzi. Put plainly: Trypanocidal activity against epimastigote stage of Trypanosoma cruzi Y after 72 hrs by MTT assay. Format: functional, organism-based. Summed up:
(§1)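 Log-phase (7-day) Y-strain epimastigotes at 10⁷/mL in LIT medium with 10% fetal calf serum were exposed to DMSO-dissolved compound at 100, 50, 25, 10, 5, 2.5 and 1 µg/mL for 72 h at 28 °C. MTT-PMS was added for 75 min in the dark, then 10% SDS for 30 min. OD was read at 595 nm and percent death determined. IC50 by linear regression of OD. Triplicates, Probit analysis.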
For orientation: Tetrazolium dyes change colour on reduction, which living cells bring about.

In data set [3] the test system is Mus musculus. Put plainly: Mutagenicity in Swiss albino mouse at 100 mg/kg after 30 hrs by micronucleus test. Format: toxicity, organism-based. Also noted: dose 100 mg/kg. Particulars: in vivo. The essentials: (§2)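 Swiss albino mice (~30 g) were dosed by gavage at 50, 100 or 250 mg/kg bwt. Negative control received 1% CMC/0.2% Tween 40 aqueous solution by gavage; a water-only group set basal frequency. Tail blood was taken 30 h after treatment onto acridine orange slides and held ≥24 h at -20 °C in the dark. Micronuclei were counted per 1,000 reticulocytes per animal by fluorescence microscopy. Values are arithmetic means compared by one-way ANOVA/Tukey (P < 0.05).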

In data set [4] the test system is Trypanosoma cruzi. Put plainly: Trypanocidal activity against epimastigote stage of Trypanosoma cruzi Y at 5 ug/mL after 72 hrs by MTT assay relative to control. Format: functional. The essentials: as §1
Data set [5] concerns Mus musculus. Put plainly: Mutagenicity in Swiss albino mouse at 250 mg/kg after 30 hrs by micronucleus test. Type of data set: toxicity, organism-based. Also noted: dose 250 mg/kg. Particulars: in vivo. Summed up: as §2
Data set [6] deals with Trypanosoma cruzi. Put plainly: Trypanocidal activity against epimastigote stage of Trypanosoma cruzi Y at 50 ug/mL after 72 hrs by MTT assay relative to control. Type of data set: functional. Summed up:
as §1

For data set [7], the system named is Trypanosoma cruzi. Put plainly: Potency index, ratio of benznidazole IC50 to compound IC50 for epimastigote stage of Trypanosoma cruzi Y. Type of data set: functional.
Setting [8] is: Trypanosoma cruzi, Y, 72 h, read-out: IC50.

Active and inactive are the calls of the source. The rule behind the calls is not given here.

Chain of Cruzipain (Trypanosoma cruzi) (P25779 123-467 limits assumed): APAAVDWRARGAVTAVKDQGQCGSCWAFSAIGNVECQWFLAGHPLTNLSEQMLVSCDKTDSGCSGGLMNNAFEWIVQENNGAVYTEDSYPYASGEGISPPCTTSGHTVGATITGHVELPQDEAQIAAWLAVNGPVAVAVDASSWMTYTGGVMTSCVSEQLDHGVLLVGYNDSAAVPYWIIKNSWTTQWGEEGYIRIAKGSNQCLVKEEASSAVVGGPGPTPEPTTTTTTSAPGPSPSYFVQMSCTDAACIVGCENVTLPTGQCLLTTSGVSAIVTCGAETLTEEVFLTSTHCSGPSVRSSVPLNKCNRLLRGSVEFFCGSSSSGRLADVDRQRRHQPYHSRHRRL

Consider `C/C(=N\NC(N)=S)c1cccc(N)c1`, for which the inhibition entry in data set [1] is “inactive”. In addition, the half-inhibitory concentration (IC50) with Trypanosoma cruzi [2] (setting [8]) is greater than 480 µM.

For the compound `O=C(Cn1ccnc1[N+](=O)[O-])NCc1ccccc1` [BENZNIDAZOLE], the Activity result in the data set with Mus musculus [3] is on record as “Toxic”. The half-inhibitory concentration (IC50) in the data set with Trypanosoma cruzi [2] (setting [8]) came out at 34.6 µM.

As to `C/C(=N\NC(N)=S)c1ccc(N)c([N+](=O)[O-])c1`, the inhibition in data set [1] came to 55%. In addition, in the data set on Trypanosoma cruzi [2], the half-inhibitory concentration (IC50) entry is “Not Active”.

As to `C/C(=N\N=C(/N)S)c1ccccc1` [PHENYL(METHYL)THIOSEMICARBAZONE], the inhibition result in data set [1] was “inactive”. The 50% inhibitory concentration (IC50) in the data set on Trypanosoma cruzi [2] (setting [8]) came to 195 µM.

On to `C/C(=N\NC(N)=S)c1cccc([N+](=O)[O-])c1`, for which the inhibition in data set [1] came to 5%. Besides, in the data set with Trypanosoma cruzi [4], the inhibition at 5 µg/mL stood at 3%. In the data set with Trypanosoma cruzi [2] (setting [8]), the half-maximal inhibitory concentration (IC50) was greater than 420 µM.

In turn, `NC(=S)N/N=C(\CO)c1ccc([N+](=O)[O-])cc1` yielded an inhibition in data set [1] of 10%. Further, the Activity entry in the data set on Mus musculus [5] and in the data set on Mus musculus [3] was “Non-toxic” each time. The half-maximal inhibitory concentration (IC50) in the data set on Trypanosoma cruzi [2] (setting [8]) turned out to be 37.7 µM.

For the compound `C/C(=N\NC(N)=S)c1ccc([N+](=O)[O-])c(N)c1`, the inhibition in data set [1] turned out to be 65%. The IC50 in the data set on Trypanosoma cruzi [2] (setting [8]) was 239 µM.

In data set [1], `NC(=S)N/N=C(\COC(=O)CCC(=O)O)c1ccc([N+](=O)[O-])cc1` returned an inhibition of 10%. Further, the IC50 with Trypanosoma cruzi [2] (setting [8]) amounted to 116 µM.

In the case of `NC/C(=N\NC(N)=S)c1cccc([N+](=O)[O-])c1`, the inhibition entry in data set [1] was “inactive”. The compound further yielded an inhibition at 50 µg/mL in the data set on Trypanosoma cruzi [6] of 3%. The concentration for half-maximal inhibition (IC50) with Trypanosoma cruzi [2] (setting [8]) was greater than 299 µM.

`C/C(=N\NC(N)=S)c1ccc(N)cc1`: the inhibition in data set [1] came out at 25%. Moreover, the IC50 in the data set on Trypanosoma cruzi [2] (setting [8]) was greater than 480 µM.

`Br.NC/C(=N\NC(N)=S)c1ccc([N+](=O)[O-])cc1` yielded an inhibition in data set [1] of 20%. In addition, the Activity result with Mus musculus [5] and in the data set on Mus musculus [3] was “Non-toxic” each time. Further, the “Ratio IC50” value with Trypanosoma cruzi [7] is on record as 5. For the same compound, the 50% inhibitory concentration (IC50) with Trypanosoma cruzi [2] (setting [8]) amounted to 6.3 µM.

Consider `NC/C(=N\NC(N)=S)c1ccccc1`, for which the inhibition entry in data set [1] is “inactive”. In the data set on Trypanosoma cruzi [2] (setting [8]), the concentration for half-maximal inhibition (IC50) is greater than 409 µM.

The compound `NC(=S)N/N=C(\CNC(=O)CCC(=O)O)c1ccc([N+](=O)[O-])cc1` yielded an inhibition in data set [1] of 50%. For the same compound, the Activity result in the data set with Mus musculus [5] and with Mus musculus [3] was “Non-toxic” each time. Besides, the IC50 in the data set with Trypanosoma cruzi [2] (setting [8]) is 12 µM.

Broadly, the inhibition is the change of the read-out against control, counted positive when it falls. In general, IC50 refers to the point on the concentration scale where inhibition reaches its midpoint.
